This note sets out measurements from ChEMBL document CHEMBL1155356, “Design, synthesis, and structure-activity relationship of novel orally efficacious pyrazole/sulfonamide based dihydroquinoline gamma-secretase inhibitors” (Bioorg Med Chem Lett, 2009).

For one series, the target named is Gamma-secretase. The series is described as follows: Inhibition of Gamma-secretase in human IMR-32 cells after 2 hrs by ELISA assay. It is filed as cell-based. A digest of the protocol: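 γ-Secretase came from IMR-32 cell membranes, and compound was first diluted in DMSO. Reaction at 37 °C was started with MBPC-125 Swedish substrate, run for 2 h, then stopped with SDS. Cleaved substrate was measured by Aβ40-specific ELISA. Values are means of three experiments.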

Series [1] in a line: (§1) Oxidative metabolic stability in human liver microsomes at 1 uM after 30 mins in presence of 1 mM NADPH. Type of series: ADME, Microsome. The settings on record: liver microsomes, read-out: Stability. A digest of the protocol: (§2)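 Oxidative stability: compound at 1 µM incubated 30 min at 37 °C in phosphate buffer with liver microsomes (0.5 mg/ml protein) plus 1 mM NADPH. Percent parent remaining reported. Human or mouse microsomes per line.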

Series [2] in a line: Oxidative metabolic stability in mouse liver microsomes at 1 uM after 30 mins in presence of 1 mM NADPH. Type of series: ADME, Microsome. The settings on record: for remaining at 0.5 h, 1 µM: liver microsomes, read-out: Stability. A digest of the protocol: as §2
In general terms: Liver microsomes are a subcellular fraction often used to study metabolism.

Another series deals with Liver microsomes. Described as §1. It is filed as ADME, Microsome. Particulars: microsomes, 0.5 h, 1 µM; call rule not given here. The procedure, abridged: as §2

The IC50 is the midpoint of a concentration-inhibition curve. A lower IC50 goes with greater potency in that assay.

`CC1c2c[nH]nc2-c2ccncc2N1S(=O)(=O)c1ccc(Cl)cc1` (racemic) yielded an IC50 against Gamma-secretase of 2.6 nM. Moreover, the remaining at 0.5 h, 1 µM was 6% in series [1] and 3% in series [2].

Consider `O=S(=O)(c1ccc(C(F)(F)F)cc1)N1c2ccccc2-c2n[nH]cc2C1C1CC1` (racemic), for which, at Gamma-secretase, the IC50 worked out at 0.31 nM. Besides, the remaining at 0.5 h, 1 µM in series [1] amounted to 45%; in series [2], 49%.

On to `CC1c2c[nH]nc2-c2ccc(F)cc2N1S(=O)(=O)c1ccc(Cl)cc1` (racemic), for which the IC50 on Gamma-secretase was determined as 2.1 nM. The values for the remaining at 0.5 h, 1 µM in series [1] and in series [2] were 6% and 23%, respectively.

As for `CC1c2c[nH]nc2-c2ccc(OC(=O)N(C)C)cc2N1S(=O)(=O)c1ccc(Cl)cc1` (racemic), at Gamma-secretase, the IC50 worked out at 0.93 nM. For the same compound, the remaining at 0.5 h, 1 µM in series [1] and in series [2] was 0% in each case.

The compound `O=S(=O)(c1ccc(C(F)(F)F)cc1)N1c2cccnc2-c2n[nH]cc2C1C1CC1` (racemic) came in with an IC50 at Gamma-secretase of 2.1 nM. The values for the remaining at 0.5 h, 1 µM in series [1] and in series [2] were 44% and 25%, respectively.

`O=S(=O)(c1ccc(C(F)(F)F)cc1)N1c2cc(I)ccc2-c2n[nH]cc2C1C1CC1` (single isomer, unassigned; enantiomer 3): half-maximal inhibition on Gamma-secretase (IC50) required 0.26 nM. Besides, the figures for the remaining at 0.5 h, 1 µM in series [1] and in series [2] were 80% and 78%, respectively.

For `N#Cc1ccc(S(=O)(=O)N2c3ccccc3-c3n[nH]cc3C2C2CC2)cc1` (racemic), 0.74 nM corresponded to half-maximal inhibition against Gamma-secretase (IC50). Also, the remaining at 0.5 h, 1 µM was 9% in series [1] and 11% in series [2].

On Gamma-secretase, `O=S(=O)(c1ccc(C(F)(F)F)cc1)N1c2cc(Cl)ccc2-c2n[nH]cc2C1C1CC1` (racemic) showed an IC50 of 0.44 nM. Moreover, the remaining at 0.5 h, 1 µM in series [1] worked out at 87%; in series [2], 85%.

The compound `O=S(=O)(c1ccc(C(F)(F)F)cc1)N1c2cc(-c3cscn3)ccc2-c2n[nH]cc2C1C1CC1` (racemic) gave an IC50 against Gamma-secretase of 0.41 nM. Also, the remaining at 0.5 h, 1 µM in series [1] turned out to be 60%; in series [2] it was 32%.

As to `CC1c2c[nH]nc2-c2ccc(OCc3ccccc3)cc2N1S(=O)(=O)c1ccc(Cl)cc1` (racemic), on Gamma-secretase, the IC50 was found to be 1.5 nM. For the same compound, the values for the remaining at 0.5 h, 1 µM in series [1] and in series [2] were 0% and 1%, respectively.

Regarding `O=S(=O)(c1ccc(OC(F)F)cc1)N1c2ccc(F)cc2-c2n[nH]cc2C1C1CC1` (racemic), the IC50 at Gamma-secretase worked out at 0.76 nM. Besides, the remaining at 0.5 h, 1 µM in series [1] was 68%; in series [2], 56%.

The compound `O=S(=O)(c1ccc(OC(F)(F)F)cc1)N1c2ccc(F)cc2-c2n[nH]cc2C1C1CC1` (racemic) registered a half-maximal inhibitory concentration (IC50) against Gamma-secretase of 0.37 nM. The remaining at 0.5 h, 1 µM in series [1] stood at 60%; in series [2] it was 55%.

On to `CC1c2c[nH]nc2-c2ccccc2N1S(=O)(=O)c1ccccn1` (racemic), for which the IC50 at Gamma-secretase was 290 nM. The remaining at 0.5 h, 1 µM in series [1] amounted to 73%; in series [2] it was 46%.

As to `COC(=O)c1ccc2c(c1)N(S(=O)(=O)c1ccc(C(F)(F)F)cc1)C(C1CC1)c1c[nH]nc1-2` (racemic), half-maximal inhibition on Gamma-secretase (IC50) required 0.26 nM. Also, the Stability entry in the series with Liver microsomes is “Not Active”; in series [2] (microsomes, 0.5 h, 1 µM), “Not Active”.

`CC1c2cn[nH]c2-c2ccc(O)cc2N1S(=O)(=O)c1ccc(Cl)cc1` (racemic) showed an IC50 on Gamma-secretase of 0.65 nM. In addition, the figures for the remaining at 0.5 h, 1 µM in series [1] and in series [2] were 50% and 27%, respectively.

`O=S(=O)(c1ccc(C(F)(F)F)cc1)N1c2cc(-c3cncnc3)ccc2-c2n[nH]cc2C1C1CC1` (racemic) returned an IC50 at Gamma-secretase of 0.2 nM. Besides, the results for the remaining at 0.5 h, 1 µM in series [1] and in series [2] were 27% and 3%, respectively.

Consider `Nc1ccc(S(=O)(=O)N2c3cc(F)c(F)cc3-c3n[nH]cc3C2C2CC2)cc1` (racemic), for which the IC50 on Gamma-secretase was 85 nM. Further, the remaining at 0.5 h, 1 µM in series [1] worked out at 53%; in series [2], 35%.

`O=S(=O)(c1ccc(Cl)cc1)N1c2ccccc2-c2n[nH]cc2C1C1CC1` (racemic) had an IC50 against Gamma-secretase of 0.17 nM. Also, the results for the remaining at 0.5 h, 1 µM in series [1] and in series [2] were 4% and 15%, respectively.

`O=C1OCCN1c1ccc2c(c1)N(S(=O)(=O)c1ccc(C(F)(F)F)cc1)C(C1CC1)c1c[nH]nc1-2` (racemic) came in with an IC50 at Gamma-secretase of 0.26 nM. Besides, the remaining at 0.5 h, 1 µM worked out at 32% in series [1] and 13% in series [2].

At Gamma-secretase, `CC1c2c[nH]nc2-c2cc(F)ccc2N1S(=O)(=O)c1ccc(Cl)cc1` (racemic) came in with an IC50 of 1.6 nM. In addition, the values for the remaining at 0.5 h, 1 µM in series [1] and in series [2] were 13% and 23%, respectively.

At Gamma-secretase, `O=S(=O)(c1cccs1)N1c2cc(F)c(F)cc2-c2n[nH]cc2C1C1CC1` (racemic) gave a half-inhibitory concentration (IC50) of 2.9 nM. The remaining at 0.5 h, 1 µM in series [1] amounted to 1%; in series [2], 5%.

As for `O=S(=O)(c1ccc(Cl)s1)N1c2cc(F)c(F)cc2-c2n[nH]cc2C1C1CC1` (racemic), inhibition against Gamma-secretase was half-maximal at 0.52 nM (IC50). The remaining at 0.5 h, 1 µM in series [1] came out at 4%; in series [2], 9%.

As to `CC1c2c[nH]nc2-c2ccccc2N1S(=O)(=O)c1ccc(Cl)cc1` (racemic), the IC50 on Gamma-secretase was determined as 1.2 nM. Also, the remaining at 0.5 h, 1 µM in series [1] was 3%; in series [2], 16%.

On to `O=S(=O)(c1ncc(Cl)s1)N1c2cc(F)c(F)cc2-c2n[nH]cc2C1C1CC1` (single isomer, unassigned; enantiomer 2), for which the IC50 at Gamma-secretase turned out to be 0.46 nM. Further, the remaining at 0.5 h, 1 µM in series [1] was 23%; in series [2] it was 4%.

For the compound `COc1ccc2c(c1)N(S(=O)(=O)c1ccc(Cl)cc1)C(C)c1c[nH]nc1-2` (racemic), at Gamma-secretase, the IC50 worked out at 2 nM. For the same compound, the remaining at 0.5 h, 1 µM in series [1] and in series [2] was 1% throughout.

On to `O=S(=O)(c1ccc(C(F)(F)F)cc1)N1c2cc(-n3ccnc3)ccc2-c2n[nH]cc2C1C1CC1` (racemic), for which half-maximal inhibition against Gamma-secretase (IC50) was put at 0.24 nM. Besides, the remaining at 0.5 h, 1 µM in series [1] is 59%; in series [2], 55%.

The compound `CC1c2cn[nH]c2-c2ccccc2N1S(=O)(=O)c1cccnc1` (racemic) registered an IC50 on Gamma-secretase of 140 nM. Also, the remaining at 0.5 h, 1 µM in series [2] worked out at 3%.

For `CC1c2c[nH]nc2-c2c(F)cccc2N1S(=O)(=O)c1ccc(Cl)cc1` (racemic), inhibition against Gamma-secretase was half-maximal at 1.4 nM (IC50). Also, the remaining at 0.5 h, 1 µM in series [1] was 3%; in series [2], 11%.

On Gamma-secretase, `O=S(=O)(c1ccc(Cl)cc1)N1c2ccccc2-c2n[nH]cc2C1C(F)(F)F` (racemic) registered an IC50 of 0.21 nM. In addition, the remaining at 0.5 h, 1 µM in series [1] came to 13%; in series [2] it was 10%.

At Gamma-secretase, `O=S(=O)(c1ccc(F)cc1)N1c2ccccc2-c2n[nH]cc2C1C1CC1` (racemic) displayed an IC50 of 0.42 nM. For the same compound, the remaining at 0.5 h, 1 µM in series [1] came out at 8%; in series [2], 11%.

On Gamma-secretase, `O=S(=O)(c1ccc(C(F)(F)F)cc1)N1c2c[n+]([O-])ccc2-c2n[nH]cc2C1C1CC1` (racemic) came in with an IC50 of 2.4 nM. Moreover, the remaining at 0.5 h, 1 µM in series [1] turned out to be 87%; in series [2], 88%.

As for `CCC1c2cn[nH]c2-c2ccccc2N1S(=O)(=O)c1ccc(Cl)cc1` (racemic), on Gamma-secretase, the IC50 is 0.36 nM. For the same compound, the remaining at 0.5 h, 1 µM came out at 2% in series [1] and 7% in series [2].

Compound `O=S(=O)(c1ccc(Cl)cn1)N1c2ccc(F)cc2-c2n[nH]cc2C1C1CC1` (racemic) came in with an IC50 on Gamma-secretase of 1.3 nM. Further, the remaining at 0.5 h, 1 µM in series [1] came to 62%; in series [2] it was 49%.

Turning to `CC1c2c[nH]nc2-c2cc(F)ccc2N1S(=O)(=O)c1cn(C)cn1` (racemic), on Gamma-secretase, the IC50 is 5500 nM. The figures for the remaining at 0.5 h, 1 µM in series [1] and in series [2] were 76% and 65%, respectively.

`O=S(=O)(c1ccc(C(F)(F)F)cc1)N1c2ncccc2-c2n[nH]cc2C1C1CC1` (racemic) displayed an IC50 against Gamma-secretase of 1.1 nM. The remaining at 0.5 h, 1 µM in series [1] is 59%; in series [2], 53%.

`CC1c2c[nH]nc2-c2cc(Cl)sc2N1S(=O)(=O)c1ccc(C(F)(F)F)cc1` (racemic) came in with an IC50 on Gamma-secretase of 4.5 nM. The figures for the remaining at 0.5 h, 1 µM in series [1] and in series [2] were 3% and 18%, respectively.

In the case of `O=S(=O)(c1ccc(Cl)cc1)N1Cc2c[nH]nc2-c2ccccc21`, half-maximal inhibition against Gamma-secretase (IC50) required 27 nM. The figures for the remaining at 0.5 h, 1 µM in series [1] and in series [2] were 0% and 2%, respectively.

In the case of `COc1ccc(S(=O)(=O)N2c3ccccc3-c3n[nH]cc3C2C2CC2)cc1` (racemic), inhibition against Gamma-secretase was half-maximal at 3.2 nM (IC50). For the same compound, the results for the remaining at 0.5 h, 1 µM in series [1] and in series [2] were 3% and 2%, respectively.

Take `N#Cc1ccc2c(c1)N(S(=O)(=O)c1ccc(C(F)(F)F)cc1)C(C1CC1)c1c[nH]nc1-2` (racemic): the IC50 against Gamma-secretase was determined as 0.17 nM. In addition, the results for the remaining at 0.5 h, 1 µM in series [1] and in series [2] were 80% and 77%, respectively.

With `Cc1nc2c(s1)N(S(=O)(=O)c1ccc(C(F)(F)F)cc1)C(C1CC1)c1c[nH]nc1-2` (racemic), half-maximal inhibition on Gamma-secretase (IC50) required 24 nM. Further, the remaining at 0.5 h, 1 µM in series [1] was 31%; in series [2], 8%.

`CC1c2c[nH]nc2-n2ccnc2N1S(=O)(=O)c1ccc(Cl)cc1` (racemic): the IC50 against Gamma-secretase turned out to be 27 nM. Also, the remaining at 0.5 h, 1 µM was found to be 74% in series [1] and 56% in series [2].

On to `CC(C)C1c2c[nH]nc2-c2ccccc2N1S(=O)(=O)c1ccc(Cl)cc1` (racemic), for which the IC50 on Gamma-secretase was 0.28 nM. Also, the remaining at 0.5 h, 1 µM in series [1] turned out to be 1%; in series [2], 2%.

In turn, `O=S(=O)(c1ccc(C(F)(F)F)cc1)N1c2cc(N3CCOCC3)ccc2-c2n[nH]cc2C1C1CC1` (racemic) showed an IC50 against Gamma-secretase of 0.58 nM. Besides, the remaining at 0.5 h, 1 µM in series [1] was 29%; in series [2], 17%.
